# Measurements from ChEMBL document CHEMBL2384907, “Identification of substituted pyrimido[5,4-b]indoles as selective Toll-like receptor 4 ligands” (J Med Chem, 2013).
# Legend:
# Assay type in all cases: cell-based
# [1] = Cytotoxicity against mouse BMDC cells up to 10 uM after overnight incubation by MTT assay
# Procedure, shortened: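 BMDC (10^5/well) incubated 18 h with graded concentrations alongside 0.5% DMSO vehicle and MPLA 1 μg/mL; cells lysed after overnight MTT incubation, absorbance 570 nm minus 650 nm reference. Triplicates, mean ± SEM, two independent experiments.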
# [2] = target: Toll-like receptor 4 (Homo sapiens) (UniProt O00206); assay: Activation of TLR4 in human PBMC cells assessed as AUC of IL8 release at 10 uM after 18 hrs by ELISA relative to N-cyclohexyl-2-(4-oxo-3-phenyl-4,5-dihydro-3H-pyrimido[5,4-b]indol-2-ylthio)acetamide
# Chain of Toll-like receptor 4 (Homo sapiens) (O00206 whole entry): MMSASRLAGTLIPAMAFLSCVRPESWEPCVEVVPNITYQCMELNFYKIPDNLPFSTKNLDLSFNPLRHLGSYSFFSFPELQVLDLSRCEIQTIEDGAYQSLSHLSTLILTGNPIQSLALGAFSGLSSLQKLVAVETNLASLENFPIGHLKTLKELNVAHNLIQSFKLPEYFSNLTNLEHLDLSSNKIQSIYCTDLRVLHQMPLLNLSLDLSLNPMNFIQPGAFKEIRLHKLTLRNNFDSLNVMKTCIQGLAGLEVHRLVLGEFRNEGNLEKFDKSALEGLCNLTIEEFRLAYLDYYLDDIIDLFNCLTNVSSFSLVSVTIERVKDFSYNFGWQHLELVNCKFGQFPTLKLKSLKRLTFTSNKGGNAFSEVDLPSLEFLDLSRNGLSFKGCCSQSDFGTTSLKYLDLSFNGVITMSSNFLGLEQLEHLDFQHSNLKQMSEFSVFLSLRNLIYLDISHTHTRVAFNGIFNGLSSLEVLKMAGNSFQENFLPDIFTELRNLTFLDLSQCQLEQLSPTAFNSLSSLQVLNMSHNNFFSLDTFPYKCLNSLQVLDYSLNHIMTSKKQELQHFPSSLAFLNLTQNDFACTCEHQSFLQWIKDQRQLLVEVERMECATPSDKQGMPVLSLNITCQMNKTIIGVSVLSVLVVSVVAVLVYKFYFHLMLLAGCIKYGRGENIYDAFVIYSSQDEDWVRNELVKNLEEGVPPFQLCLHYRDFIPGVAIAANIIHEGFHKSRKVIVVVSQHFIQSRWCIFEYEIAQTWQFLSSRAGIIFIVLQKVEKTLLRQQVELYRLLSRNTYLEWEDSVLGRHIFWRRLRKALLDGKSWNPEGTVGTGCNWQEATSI
# Procedure, shortened: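 Human PBMC from buffy coats, 1 × 10^6/mL in complete RPMI, 18 h at 37 °C, 5% CO2 with compound at 10 μM; IL-8 in supernatant by ELISA, normalized to reference hit set at 100. LPS 10 ng/mL positive control.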
# [3] = target: T1, Toll-like receptor 4 (Mus musculus) (UniProt Q9QUK6); assay: Activation of mouse TLR4 transfected in HEK293 cells after 18 hrs by SEAP assay relative to N-cyclohexyl-2-(4-oxo-3-phenyl-4,5-dihydro-3H-pyrimido[5,4-b]indol-2-ylthio)acetamide
# T1 sequence (whole entry): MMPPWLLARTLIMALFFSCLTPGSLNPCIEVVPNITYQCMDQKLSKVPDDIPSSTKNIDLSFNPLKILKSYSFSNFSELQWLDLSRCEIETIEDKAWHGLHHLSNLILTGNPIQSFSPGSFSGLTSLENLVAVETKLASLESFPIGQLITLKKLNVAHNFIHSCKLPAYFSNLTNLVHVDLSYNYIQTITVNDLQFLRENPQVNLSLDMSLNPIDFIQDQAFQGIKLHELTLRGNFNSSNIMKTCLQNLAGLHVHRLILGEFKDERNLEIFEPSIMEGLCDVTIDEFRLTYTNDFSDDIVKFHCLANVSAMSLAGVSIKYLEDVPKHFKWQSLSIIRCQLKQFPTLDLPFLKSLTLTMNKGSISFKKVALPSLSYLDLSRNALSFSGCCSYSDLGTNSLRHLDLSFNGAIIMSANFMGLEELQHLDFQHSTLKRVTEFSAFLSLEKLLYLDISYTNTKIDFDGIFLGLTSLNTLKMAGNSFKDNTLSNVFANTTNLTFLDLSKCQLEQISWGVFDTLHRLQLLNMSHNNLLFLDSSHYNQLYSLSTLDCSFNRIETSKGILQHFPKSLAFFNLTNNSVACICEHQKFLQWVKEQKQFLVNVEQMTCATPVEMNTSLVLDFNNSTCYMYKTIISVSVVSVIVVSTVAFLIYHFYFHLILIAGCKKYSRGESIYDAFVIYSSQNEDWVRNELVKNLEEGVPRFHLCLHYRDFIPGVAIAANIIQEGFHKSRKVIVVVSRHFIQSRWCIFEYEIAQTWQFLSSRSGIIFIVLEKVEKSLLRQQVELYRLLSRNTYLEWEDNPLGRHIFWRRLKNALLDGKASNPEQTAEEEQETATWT
# Procedure, shortened: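 Mouse TLR4 HEK-Blue cells (2.5 × 10^4/well) given titrated doses 312 nM–10 μM for 18 h, 0.5% DMSO vehicle; SEAP at 630 nm. Percent-activity curves, AUC by trapezoid method, normalized to reference hit set at 100. LPS 10 ng/mL control.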
# [4] = target: Toll-like receptor 4 (Homo sapiens) (UniProt O00206); assay: Activation of human TLR4 transfected in HEK293 cells after 18 hrs by SEAP assay relative to N-cyclohexyl-2-(4-oxo-3-phenyl-4,5-dihydro-3H-pyrimido[5,4-b]indol-2-ylthio)acetamide; design: concentration or dose not given beside the values
# Procedure, shortened: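 Human TLR4 HEK-Blue cells (2.5 × 10^4/well) given compound at 10 μM for 18 h, 0.5% DMSO vehicle; SEAP in supernatant read at 630 nm, normalized to reference hit set at 100. LPS 10 ng/mL positive control.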
# [5] = target: T1, Toll-like receptor 4 (Mus musculus); assay: Activation of TLR4 in C57BL/6 mouse BMDC cells assessed as AUC of IP10 release at 5 uM after 18 hrs by ELISA relative to N-cyclohexyl-2-(4-oxo-3-phenyl-4,5-dihydro-3H-pyrimido[5,4-b]indol-2-ylthio)acetamide
# [6] = target: T1, Toll-like receptor 4 (Mus musculus); assay: Activation of TLR4 in C57BL/6 mouse BMDC cells assessed as AUC of IL6 release after 18 hrs by ELISA relative to N-cyclohexyl-2-(4-oxo-3-phenyl-4,5-dihydro-3H-pyrimido[5,4-b]indol-2-ylthio)acetamide
# Procedure, shortened: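 C57BL/6 bone marrow DC, 10^5 cells/well in RPMI-10% FCS, 18 h at 37 °C with titrated doses 312 nM–10 μM; supernatant IL-6 by ELISA. Each curve converted to percent activity (background subtracted, plate-adjusted), AUC by trapezoid method, normalized to reference hit set at 100 per experiment. LPS 10 ng/mL positive control; 0.5% DMSO vehicle.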
Activity [2] [%],Activity [3] [%],Activity [4] [%],Activity [5] [%],Activity [6] [%],SMILES,Activity [1]
79,100,92,99,101,Cn1c2ccccc2c2nc(SCC(=O)NC3CCCCC3)n(-c3ccccc3)c(=O)c21,Non-toxic
5,1,1,< 1,< 1,O=C(CSc1nc2c([nH]c3ccccc32)c(=O)n1CCc1ccccc1)NC1CCCCC1,–
5,28,23,52,53,O=C(CSc1nc2c([nH]c3ccccc32)c(=O)n1-c1ccccc1)NC1CCCC1,–

# Second part, the compound before the results:
SMILES,Activity [2] [%],Activity [3] [%],Activity [4] [%],Activity [5] [%],Activity [6] [%],Activity [1]
N#CCn1c2ccccc2c2nc(SCC(=O)NC3CCCCC3)n(-c3ccccc3)c(=O)c21,30,55,19,64,98,Non-toxic
CCCn1c2ccccc2c2nc(SCC(=O)NC3CCCCC3)n(-c3ccccc3)c(=O)c21,–,–,–,–,–,Non-toxic
O=C(CSc1nc2c([nH]c3ccccc32)c(=O)n1-c1ccccc1)NC1CCCCCCC1,73,95,64,98,114,–
Cc1ccc(-n2c(SCC(=O)NC3CCCCC3)nc3c([nH]c4ccccc43)c2=O)cc1,6,2,2,< 1,< 1,–
